Bioassay records deposited in PubChem by Johns Hopkins Ion Channel Center.
MrgX1 allo act: allosterically activates human MrgX1 receptor signaling. Q96LB2. MrgX1-HEK293, Fluo-4 calcium flux, FDSS; active compounds read high. B-score at 10 µM. 310,000 tested, 0.63% active;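 active = plate-corrected calcium response at least 3 library SD above typical, normal starting fluorescence, not activating the receptor alone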;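 also: compound read alongside a low EC10 to EC30 dose of BAM8-22 agonist; peak minus trough fluorescence over baseline measured at the second addition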
Target sequence (Q96LB2 whole entry, looked up): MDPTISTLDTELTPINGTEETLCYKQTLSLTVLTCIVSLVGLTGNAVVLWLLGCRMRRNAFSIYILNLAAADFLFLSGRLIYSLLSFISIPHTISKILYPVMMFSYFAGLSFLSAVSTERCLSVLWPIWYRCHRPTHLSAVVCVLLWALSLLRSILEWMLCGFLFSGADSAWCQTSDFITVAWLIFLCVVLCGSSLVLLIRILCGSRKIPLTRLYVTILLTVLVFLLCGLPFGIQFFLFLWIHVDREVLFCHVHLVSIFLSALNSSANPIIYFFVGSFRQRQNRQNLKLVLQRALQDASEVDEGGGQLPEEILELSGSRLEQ
MrgX1 antag: antagonists of human MrgX1 receptor. 310,000 tested, 1.3% active. Q96LB2. AID 588676. MRGX1-HEK293 calcium flux, Fluo-4, BAM8-22 antagonism; active compounds read low. B-score at 10 µM;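 active = calcium-response B-score plate-corrected more than 3 library SD below zero, starting fluorescence within 5 deviations, no agonist response on first addition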;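 also: peak minus trough fluorescence over baseline after final BAM8-22 challenge near maximal dose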
RGS4 block: human RGS4 inhibition. P49798. HEK293 M3R/RGS4 inducible, Fluo-4 calcium flux; active compounds read high; triggered by carbachol at its EC20. B-score at 10 µM. 310,000 tested, 0.45% active. AID 463165;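 active = B-score, a plate-corrected calcium signal, over three deviations above library mean, with baseline fluorescence within five deviations of library mean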;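 also: RGS4 expression induced by doxycycline in cells with stable M3 receptor; B-score is computed from the integrated fluorescence ratio over baseline after carbachol; higher B-score means a larger calcium signal and so more RGS4 inhibition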
Target sequence (P49798 whole entry, looked up): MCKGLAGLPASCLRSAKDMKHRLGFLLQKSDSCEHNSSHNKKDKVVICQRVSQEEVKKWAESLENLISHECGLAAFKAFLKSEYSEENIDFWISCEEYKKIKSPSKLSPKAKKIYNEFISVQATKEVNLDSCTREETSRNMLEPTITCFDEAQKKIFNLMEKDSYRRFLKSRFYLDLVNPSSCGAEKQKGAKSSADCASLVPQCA
RGS4 pot: RGS4 potentiation or activation; HEK293 M3R/inducible RGS4, carbachol calcium flux Fluo4; active compounds read low; B-score at 10 µM; 310,000 tested, 0.92% active;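 active = B-score of the integrated calcium signal more than 4 SD below the library mean, with starting fluorescence not abnormally high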;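 also: negative B-score means reduced calcium response which marks RGS4 activation or potentiation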
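Assay system: Inducible-RGS4 HEK293 cells carrying M3 receptor | Schedule: Compound preincubation 20 min at room temperature before agonist | Signal: Kinetic calcium fluorescence imaging with Fluo4-AM dye, 2 µM | Read-out basis: B score from integrated fluorescence ratio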
MrgX1 ag: activates human MrgX1 receptor signaling; Q96LB2; MrgX1-HEK293 cells, Fluo-4 calcium fluorescence, agonist mode; active compounds read high; B-score at 10 µM; 310,000 tested, 0.44% active; AID 588627;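 active = calcium response B-score plate-corrected fluorescence ratio at least 3 library SD, with starting fluorescence B-score inside 5 SD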
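System – MrgX1-expressing HEK293 cells · Incubation – cells plated overnight, dye loaded 0.5 h 37 °C, 0.5 h room temperature · Technique – kinetic Fluo-4 NW fluorescence of intracellular calcium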
Active calls of the source: *; i = inactive; . = not tested or not shown. Hits are enriched below; roughly 3.5% of the tested compounds scored in any of these assays.

SMILES	MrgX1 allo act	MrgX1 antag	RGS4 block	RGS4 pot	MrgX1 ag
O=C(c1ccc2ccccc2n1)N1CCN(Cc2c(F)cccc2Cl)CC1	i	i	i	i	i
Cc1ccc(N=Cc2cc(Cl)cc(Cl)c2O)nc1	7.6*	i	i	i	i
COc1cccc(-c2cc3c(-n4cccc4)ncnc3o2)c1	i	i	i	-7.1*	i
O=C(N/N=C/c1cccc([N+](=O)[O-])c1)c1cc[n+](CCO)cc1	i	i	i	i	i
CC(NC(=O)/C=C/c1ccco1)c1nc2ccccc2n1Cc1c(Cl)cccc1Cl (configuration not stated)	i	i	i	i	i
Nc1c(/C=C2\C=Nc3ccccc32)c(=O)nc2sc(CC(=O)N3CCOCC3)nn12	10*	i	i	i	i
COc1ccc2[nH]cc(CCNC(C)=O)c2c1	i	i	i	i	i
C#Cc1ccc2c(c1)COc1c3ccccc3nn1-2	i	i	i	i	i
O=C(Nc1ccccc1)C1=C[C@@H](C2CC2)C[C@@H](OCc2ccc(CO)cc2)O1	i	i	i	i	i
CCN1c2ccccc2NC2C1C(C(C)=O)C(=O)N2c1ccc(Cl)cc1 (configuration not stated)	i	-5.1*	i	i	i
CC1CCN(C(=S)c2ccc(N(C)C)cc2)CC1	i	i	i	i	i
Cn1c(Cn2c(C(F)(F)F)nc3ccccc32)nc2ccccc21	i	-4.9*	i	i	i
COc1cc(/C=C2\SC(=S)N(NC(=O)c3ccccc3O)C2=O)ccc1O	i	i	i	i	40*
CC(=O)Nc1ccc(S(=O)(=O)NCCC(=O)OCc2csc(CC(=O)Nc3ccccc3C)n2)cc1	i	-4.5*	i	i	i
COc1ccc2c(/C=N/Nc3ccc(C(=O)O)cc3)c[nH]c2c1	i	i	i	i	32*
Cc1c(O)ccc(/C=N/Nc2nc(-c3cccnc3)nc3ccccc23)c1O	i	i	i	-8.1*	i
CCC1CCCCN1S(=O)(=O)c1ccc(C(=O)Nc2nnc(-c3cccs3)o2)cc1 (configuration not stated)	i	i	.	.	65*
CCN(CC(=O)Nc1ccc2c(c1)OCCO2)C(=O)CC(NC(C)=O)c1ccccc1 (configuration not stated)	i	-7.4*	i	i	i
O=C(COc1ccc(Cl)cc1)NCCCNC(=O)c1ccccn1	i	i	i	i	i
COc1ccc(C(=O)c2sc3nc(-c4ccccc4)ccc3c2N)cc1	11*	i	i	i	i
COc1ccc(Cl)cc1NC(=O)CSc1nc(=O)n(CCN(C)C)c2c1CCCC2	i	i	i	i	i
O=C1CCCc2nc(N3CCN(C(c4ccccc4)c4ccccc4)CC3)ncc21	i	i	i	-7*	i
COC(=O)C(C)Oc1ccc(-c2nccc(-c3ccccn3)n2)cc1 (configuration not stated)	i	i	i	i	i
Cc1ccc(S(=O)(=O)N2[C@@H](c3ccc(Cl)cc3)C(C(=O)O)=CC[C@H]2c2ccc(Cl)c(Cl)c2)cc1	i	-5.1*	.	.	i
Cc1ccc(S(=O)(=O)N2[C@@H](c3ccc(Cl)cc3)C(C(=O)O)=CC[C@H]2c2cccc(Cl)c2)cc1	i	i	.	.	30*
SMILES	MrgX1 allo act	MrgX1 antag	RGS4 block	RGS4 pot	MrgX1 ag
O=C(NC(=Nc1nc2ccccc2o1)NC(=O)c1ccccc1)c1ccccc1	i	i	i	i	i
COc1ccc(C(=O)NC(=S)NNC(=O)c2ccccc2C)cc1	i	i	i	i	62*
CCN(C(=O)CCNC(=O)Cn1cnc2ccccc2c1=O)c1ccccc1F	i	i	i	i	i
COc1ccc([N+](=O)[O-])cc1N(CC(=O)NC1CCCCC1)S(C)(=O)=O	i	i	i	i	i
O=C(NCCc1ccccc1)c1ccc2c(=O)[nH]c3c(C(=O)NCC4CCCO4)sc(=S)n3c2c1 (configuration not stated)	i	i	i	i	i
COc1ccc(C2(c3ccc(OC)cc3)NC(=O)N(CC(=O)Nc3ccc(C(=O)N(C)C)cc3)C2=O)cc1	i	-6.4*	i	i	i
COc1cc(/C=C(\C#N)c2ccccn2)cc(OC)c1O	i	i	i	i	51*
CCOC(=O)COc1nc(-c2ccco2)cc(-c2ccco2)c1C#N	i	i	i	-7.2*	i
CC(=O)Nc1ccc(-c2cc(NC(C)=O)n(-c3ccccc3)n2)cc1	i	i	i	i	i
O=C(O)C1CCC(N2C(=O)c3c(Cl)c(Cl)c(Cl)c(Cl)c3C2=O)CC1 (configuration not stated)	i	i	i	i	i
Cc1ccc(NC(=O)CSc2ncc3ccccn23)cc1C	i	i	i	-7.5*	i
Cc1nc(Nc2ccc(Cl)cc2)c(C#N)c(=O)[nH]1	i	i	i	i	i
CCCCC[C@H](O)/C=C/[C@H]1CCC(=O)[C@@H]1CCCCCCC(=O)N1CCCCC1CO (some centres not stated)	i	i	i	-8.5*	48*
Cc1cccc(NC(=S)NCC(C)CSc2ccc(Cl)cc2)c1 (configuration not stated)	i	-6.4*	i	i	i
Cc1cc(C)nc(N2CCC(C(=O)N3CCN(c4cc(Cl)ccc4C)CC3)CC2)n1	i	i	i	-7.3*	i
O=[N+]([O-])c1ccc(-c2ccc(/C=N/Nc3nc(N4CCCC4)nc(N4CCCC4)n3)o2)cc1	i	i	i	i	34*
CN(Cc1ccccn1)C(=O)C1CCC(=O)N(Cc2cccc(C(F)(F)F)c2)C1 (configuration not stated)	i	i	i	i	i
CC(=O)c1ccc(OCC(=O)NC(=O)NC2CCCCC2)cc1	i	i	i	i	i
NC(N)=N/N=C/c1ccc(OCc2ccccc2Cl)cc1	i	i	i	-10*	i
O=C(NCC(=O)N1CCN(C(c2ccccc2)c2ccccc2)CC1)c1ccccc1F	i	i	i	i	i
O=C(COC(=O)CCc1ccccc1)Nc1ncc(Cl)cc1Cl	i	i	i	i	i
CN(c1ccccc1)c1ccc(/C=C(\CCC(=O)O)c2nc3ccccc3s2)cc1[N+](=O)[O-]	i	-7.4*	i	i	i
